Tests used:
MCF7 [1] = experiment: Induction of apoptosis in human MCF7 cells assessed as early apoptotic cells at IC50 concentration after 24 hrs using V-FITC and propidium iodide staining by flow cytometry relative to control; type: functional
MCF7 [2] = experiment: Induction of apoptosis in human MCF7 cells assessed as viable cells at IC50 concentration after 48 hrs using V-FITC and propidium iodide staining by flow cytometry (reference value: 86.26 +/- 7.25 %)
MCF7 [3] = experiment: Induction of apoptosis in human MCF7 cells assessed as late apoptotic cells at IC50 concentration after 24 hrs using V-FITC and propidium iodide staining by flow cytometry (reference value: 1.11 +/- 0.24 %); type: functional
MCF7 [4] = experiment: Induction of apoptosis in human MCF7 cells assessed as late apoptotic cells at IC50 concentration after 24 hrs using V-FITC and propidium iodide staining by flow cytometry (reference value: 0.03 +/- 0.01 %); type: functional
MDA-MB-231 [5] = experiment: Cytotoxicity against human MDA-MB-231 cells expressing high level of p53 […]; type: functional, cell-based
MCF7 [6] = experiment: Cytotoxicity against human MCF7 cells expressing wild type p53 and ras mutant […]; type: functional, cell-based
[7] = Therapeutic index, ratio of IC50 for human MCF10A cells to IC50 for human MDA-MB-231 cells expressing high level of p53; type: cell-based; conditions: MCF10A cells versus MDA-MB-231 cells (high level of p53), read-out: Ratio IC50
Method in brief: (§1)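 Ratio of IC50 in non-tumour MCF-10A to IC50 in the tumour line, both from the SRB growth assay described for cytotoxicity.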

MCF7 [8] = experiment: Induction of apoptosis in human MCF7 cells assessed as necrotic cells at IC50 concentration after 24 hrs using V-FITC and propidium iodide staining by flow cytometry (reference value: 9.55 +/- 0.21 %); type: functional
[9] = Therapeutic index, ratio of IC50 for human MCF10A cells to IC50 for human MCF7 cells expressing wild type p53 and ras mutant; type: cell-based; conditions: MCF10A cells versus MCF7 cells (wild type p53, ras mutant), read-out: Ratio IC50; method in brief: as §1
MCF7 [10] = experiment: Induction of apoptosis in human MCF7 cells assessed as necrotic cells at IC50 concentration after 48 hrs using V-FITC and propidium iodide staining by flow cytometry (reference value: 12.61 +/- 7.50 %); type: functional
MCF7 [11] = experiment: Induction of apoptosis in human MCF7 cells assessed as early apoptotic cells at IC50 concentration after 48 hrs using V-FITC and propidium iodide staining by flow cytometry relative to control; type: functional
[12] = Cytotoxicity against human MCF10A cells […] by SRB assay; type: cell-based; conditions: MCF-10A
MCF7 [13] = experiment: Induction of apoptosis in human MCF7 cells assessed as cell viability at IC50 concentration after 24 hrs using V-FITC and propidium iodide staining by flow cytometry (reference value: 90.42 +/- 0.63 %); type: functional
[14] = Cell cycle arrest in human MCF10A cells assessed as accumulation at G2/M phase after 48 hrs using propidium iodide staining by flow cytometry (reference value: 12.55 +/- 0.68 %); type: ADME, cell-based; conditions: mcf-10a
MDA-MB-231 [15] = experiment: Cell cycle arrest in human MDA-MB-231 cells assessed as accumulation at G2/M phase after 48 hrs using propidium iodide staining by flow cytometry (reference value: 31.59 +/- 0.03 %); type: functional
MCF7 [16] = experiment: Cell cycle arrest in human MCF7 cells assessed as accumulation at G2/M phase after 48 hrs using propidium iodide staining by flow cytometry (reference value: 1.57 +/- 2.12 %); type: functional
MDA-MB-231 [17] = experiment: Cell cycle arrest in human MDA-MB-231 cells assessed as accumulation at G0/G1 phase after 48 hrs using propidium iodide staining by flow cytometry (reference value: 42.06 +/- 0.01 %); type: functional
MCF7 [18] = experiment: Cell cycle arrest in human MCF7 cells assessed as accumulation at S phase after 48 hrs using propidium iodide staining by flow cytometry (reference value: 8.55 +/- 0.40 %); type: functional
MDA-MB-231 [19] = experiment: Cell cycle arrest in human MDA-MB-231 cells assessed as accumulation at S phase after 48 hrs using propidium iodide staining by flow cytometry (reference value: 26.35 +/- 0.03 %); type: functional
MCF7 [20] = experiment: Cell cycle arrest in human MCF7 cells assessed as accumulation at G0/G1 phase after 48 hrs using propidium iodide staining by flow cytometry (reference value: 89.88 +/- 1.73 %); type: functional
[21] = Cell cycle arrest in human MCF10A cells assessed as accumulation at G0/G1 phase after 48 hrs using propidium iodide staining by flow cytometry (reference value: 65.70 +/- 1.14 %); type: ADME, cell-based; conditions: mcf-10a
[22] = Cell cycle arrest in human MCF10A cells assessed as accumulation at S phase after 48 hrs using propidium iodide staining by flow cytometry (reference value: 21.78 +/- 0.46 %); type: ADME, cell-based; conditions: mcf-10a

SMILES | Activity (MCF7 [1]) | viability (MCF7 [2]) | Activity (MCF7 [3]) | Activity (MCF7 [4]) | IC50 (MDA-MB-231 [5]) | IC50 (MCF7 [6]) | selectivity ratio [7] | Activity (MCF7 [8]) | selectivity ratio [9] | Activity (MCF7 [10]) | Activity (MCF7 [11]) | IC50 [12] | Activity (MCF7 [13]) | other results
Nc1ccccc1S(=O)(=O)N1CC(n2cnc3c(Cl)nc(Cl)nc32)OCc2ccccc21 (racemic) | 0.02% | 76.34% | 2.77% | 0.28% | 467 nM | 820 nM | 3.25 | 17.61% | 1.85 | 1.99% | 18.89% | 1520 nM | 82.1% | –
CC(=O)O[C@H]1C(=O)[C@@]2(C)[C@H]([C@H](OC(=O)c3ccccc3)[C@]3(O)C[C@H](OC(=O)[C@H](O)[C@@H](NC(=O)c4ccccc4)c4ccccc4)C(C)=C1C3(C)C)[C@]1(OC(C)=O)CO[C@@H]1C[C@@H]2O [PACLITAXEL] | – | – | – | – | – | – | – | – | – | – | – | – | – | Activity [14]: 23.5%; Activity (MDA-MB-231 [15]): 0%; Activity (MCF7 [16]): 18.5%; Activity (MDA-MB-231 [17]): 100%; Activity (MCF7 [18]): 19.01%; Activity (MDA-MB-231 [19]): 0%; Activity (MCF7 [20]): 62.48%; Activity [21]: 36.76%; Activity [22]: 39.75%
Cc1cn(C2CS(=O)(=O)c3ccccc3CO2)c(=O)[nH]c1=O (racemic) | – | – | – | – | – | 12700 nM | – | – | – | – | – | – | – | –
O=[N+]([O-])c1ccccc1S(=O)(=O)N1CC(n2cnc3nc(Cl)nc(Cl)c32)OCc2ccccc21 (racemic) | 0.02% | 79.78% | 3.8% | 0.02% | 318 nM | 990 nM | 4 | 4.94% | 1.27 | 2.48% | 13.93% | 1260 nM | 95.03% | –
O=[N+]([O-])c1ccccc1S(=O)(=O)N1CC(n2cnc3c(Cl)nc(Cl)nc32)OCc2ccccc21 (racemic) | 0.01% | 74.31% | 2.64% | 0.01% | 280 nM | 383 nM | 5.5 | 8.33% | 4 | 3.43% | 19.61% | 1530 nM | 91.65% | –
Clc1nc(Sc2ccccc2)c2ncn(C3CNc4ccccc4CO3)c2n1 (racemic) | 0.07% | 76.3% | 3.88% | 0.07% | – | 13800 nM | – | 7.55% | – | 4.01% | 15.81% | – | 83.09% | –
O=[N+]([O-])c1ccccc1S(=O)(=O)N1CC(n2cnc3c(Br)ncnc32)OCc2ccccc21 (racemic) | 0% | 67.6% | 4.19% | 0% | – | 3620 nM | – | 8.04% | – | 3.76% | 24.43% | – | 91.95% | –
O=[N+]([O-])c1ccc(S(=O)(=O)N2CC(n3cnc4c(Br)ncnc43)OCc3ccccc32)cc1 (racemic) | 0.01% | 51.04% | 2.4% | 0.01% | – | 1230 nM | – | 4.26% | – | 10.92% | 35.64% | – | 95.7% | –
O=[N+]([O-])c1ccc(S(=O)(=O)N2C[C@@H](n3cnc4c(Cl)nc(Cl)nc43)OCc3ccccc32)cc1 | 0.1% | 63.98% | 5.35% | 0.34% | 110 nM | 100 nM | – | 10.37% | – | 1.84% | 28.82% | – | 89.36% | Activity [14]: 10.76%; Activity (MDA-MB-231 [15]): 30.67%; Activity (MCF7 [16]): 3.1%; Activity (MDA-MB-231 [17]): 39.97%; Activity (MCF7 [18]): 7.88%; Activity (MDA-MB-231 [19]): 29.37%; Activity (MCF7 [20]): 89.02%; Activity [21]: 64.22%; Activity [22]: 25.02%
O=S(=O)(c1ccccc1NO)N1CC(n2cnc3c(Cl)nc(Cl)nc32)OCc2ccccc21 (racemic) | 0% | 70.82% | 4.92% | 0.11% | 487 nM | 1530 nM | 2.53 | 9.11% | 0.8 | 5.52% | 18.73% | 1230 nM | 90.86% | –
Cc1cn(C2CN(S(=O)(=O)c3ccccc3[N+](=O)[O-])c3ccccc3CO2)c(=O)[nH]c1=O (racemic) | – | – | – | – | – | 45200 nM | – | – | – | – | – | – | – | –
O=[N+]([O-])c1ccc(S(=O)(=O)N2C[C@H](n3cnc4c(Cl)nc(Cl)nc43)OCc3ccccc32)cc1 | 0.68% | 44.55% | 10.51% | 0.51% | 110 nM | 190 nM | – | 10.23% | – | 2.94% | 41.99% | – | 88.56% | Activity [14]: 12.68%; Activity (MDA-MB-231 [15]): 46.24%; Activity (MCF7 [16]): 1.22%; Activity (MDA-MB-231 [17]): 50.78%; Activity (MCF7 [18]): 11.06%; Activity (MDA-MB-231 [19]): 2.98%; Activity (MCF7 [20]): 87.22%; Activity [21]: 65.33%; Activity [22]: 22%
O=[N+]([O-])c1ccccc1S(=O)(=O)N1CC(n2cnc3c(I)nc(Cl)nc32)OCc2ccccc21 (racemic) | 0% | 58.32% | 9.33% | 0.08% | 256 nM | 610 nM | 1.37 | 7.69% | 0.57 | 8.08% | 24.27% | 351 nM | 92.22% | Activity [14]: 11.34%; Activity (MDA-MB-231 [15]): 30.3%; Activity (MCF7 [16]): 6.38%; Activity (MDA-MB-231 [17]): 40.38%; Activity (MCF7 [18]): 9.53%; Activity (MDA-MB-231 [19]): 28.82%; Activity (MCF7 [20]): 84.1%; Activity [21]: 66.69%; Activity [22]: 21.98%
Cc1cn(C2CN(S(=O)(=O)c3ccc([N+](=O)[O-])cc3)c3ccccc3CO2)c(=O)[nH]c1=O (stereo not drawn) | – | – | – | – | – | 39800 nM | – | – | – | – | – | – | – | –
Cc1cn(C2C[S+]([O-])c3ccccc3CO2)c(=O)[nH]c1=O (racemic) | – | – | – | – | – | 30000 nM | – | – | – | – | – | – | – | –
COC(CN(c1ccccc1CO)S(=O)(=O)c1ccc([N+](=O)[O-])cc1)n1cnc2c(Cl)nc(Cl)nc21 (racemic) | 0.02% | 49.71% | 2.17% | 0.18% | 409 nM | 355 nM | 4.55 | 4.88% | 5.25 | 4.81% | 43.3% | 1860 nM | 94.76% | –
c1ccc(Sc2nc(Sc3ccccc3)c3ncn(C4CNc5ccccc5CO4)c3n2)cc1 (racemic) | 0% | 71.84% | 4.52% | 0.07% | – | 9710 nM | – | 12.68% | – | 4.98% | 18.64% | – | 87.29% | –
O=c1[nH]cc(F)c(=O)[nH]1 [FLUOROURACIL] | – | – | – | – | – | – | – | – | – | – | – | – | – | Activity [14]: 9.56%; Activity (MDA-MB-231 [15]): 25.63%; Activity (MCF7 [16]): 8.06%; Activity (MDA-MB-231 [17]): 38.98%; Activity (MCF7 [18]): 6.06%; Activity (MDA-MB-231 [19]): 35.39%; Activity (MCF7 [20]): 87.4%; Activity [21]: 34.2%; Activity [22]: 55.74%

From ChEMBL document CHEMBL1649390, “New (RS)-benzoxazepin-purines with antitumour activity: The chiral switch from (RS)-2,6-dichloro-9-[1-(p-nitrobenzenesulfonyl)-1,2,3,5-tetrahydro-4,1-benzoxazepin-3-yl]-9H-purine” (Eur J Med Chem, 2011)
